Data set [1] relates to Human immunodeficiency virus 1. The data set is described as follows: Antiviral activity against HIV-1 infected in human CEM-TART cells assessed as protection against virus-induced cytopathicity after 96 hrs by MTT assay. The class given is functional, organism-based. The gist of the method: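 1A2 subclone of CEM-TART (more lysis-sensitive) in RPMI 1640/20% FBS; compound in DMSO (1% vol) added 2 h after HIV infection; 96 h at 37 °C, 5% CO2; viability by MTT (3–4 h), formazan dissolved in DMSO/0.1% SDS, A570. Triplicates per plate; EC50 = concentration giving 50% of protection by 5 μM AZT, data from ≥3 experiments combined.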

A short description of data set [2]: Cytotoxicity against human CEM-TART cells assessed as cell viability at 100 uM after 72 hrs by MTT assay. It counts as cell-based. The gist of the method: (§1)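 20,000 CEM-TART cells with compound (DMSO, 0.5% final) in RPMI/20% FBS with antibiotic; 72 h at 37 °C, 5% CO2; MTT (5 mg/mL in PBS) added, formazan dissolved in DMSO/0.1% SDS and read on plate reader; triplicate or quadruplicate. Highest concentration tested 100 μM.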

Data set [3] can be described thus: Therapeutic index, ratio of LC50 for human CEM-TART cells to EC50 for HIV-1 infected in human CEM-TART cells. It counts as cell-based. As to conditions: read-out: TI; call rule not given here.
In data set [4] the test system is Human immunodeficiency virus 1. As to the kind of experiment: Antiviral activity against HIV1 infected in human CEM-TART cells assessed as inhibition of viral p24 antigen production at 1.7 uM after 48 hrs by FACS analysis. The class given is functional. As to conditions: Human immunodeficiency virus 1, CEM-TART. The gist of the method:
(§2)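 HIV-infected CEM-TART cells, 48 h. Cells washed in PBS and blocked with murine myeloma IgG (1:100, 30 min, 4 °C). Then fixed in PBS/1% paraformaldehyde/0.05% Triton X100 and stained with AG3.0 mouse anti-P24 (1:50). FITC goat anti-mouse secondary, 30 min at 4 °C each step. Intracellular P24 read by flow cytometry. AZT 5 or 0.5 μg/mL controls.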

Data set [5] in a line: Cytotoxicity against human CEM-TART cells assessed as cell viability after 72 hrs by MTT assay. It counts as cell-based. As to conditions: read-out: LC50. The gist of the method: as §1
The subject of data set [6] is Human immunodeficiency virus 1. As to the kind of experiment: Antiviral activity against HIV1 infected in human CEM-TART cells assessed as inhibition of viral p24 antigen production at 0.95 uM after 48 hrs by FACS analysis. It counts as functional. Conditions: Human immunodeficiency virus 1, CEM-TART. In short, it runs like this: as §2
[7] abbreviates: Human immunodeficiency virus 1, CEM-TART, 96 h, read-out: EC50.

Where only a bound is given, the exact number is not on record here.

In the case of `Cc1[nH]c2ccc3c(c2c(=O)c1O[C@@H]1O[C@H](CO)[C@@H](O)[C@H](O)[C@H]1O)[C@@H]1CC[C@H](O)[C@@]3(c2ccccc2)O1`, in data set [1] (cem-tart), the EC50 result is listed as “Not Active”. Also, in data set [2], the Activity result was “Non-toxic”.

As to `COc1ccccc1[C@@]1(O)c2ccc3[nH]c(C)c(OC)c(=O)c3c2[C@@H]2CC[C@H]1O2`, the selectivity ratio in data set [3] was determined as 2. Also, the inhibition at 1.7 µM in data set [4] is more than 50%. Moreover, the CC50 at 72 h in data set [5] amounted to 102 µM. Besides, in data set [1] (setting [7]), the EC50 turned out to be 56.2 µM.

Take `Cc1cn([C@H]2C[C@H](N=[N+]=[N-])[C@@H](CO)O2)c(=O)[nH]c1=O` [ZIDOVUDINE]: the CC50 at 72 h in data set [5] came to 89.5 µM. Also, the EC50 in data set [1] (setting [7]) was 1.3 µM.

On to `COc1c(C)[nH]c2ccc3c(c2c1=O)[C@@H]1CCC[C@@]3(c2ccccc2)O1`, for which, in data set [3], the selectivity ratio came to 13. For the same compound, the inhibition at 0.95 µM in data set [6] is more than 50%. In addition, the CC50 at 72 h in data set [5] amounted to 11 µM. For the same compound, in data set [1] (setting [7]), the half-maximal effective concentration (EC50) worked out at 0.84 µM.

(Values after ChEMBL document CHEMBL3102691, “4-Quinolone alkaloids from Melochia odorata” (J Nat Prod, 2014).)
